Measured values published in ChEMBL document CHEMBL4689842, “EUbOPEN Chemogenomics Library wave 1” (2021).

Tested on: U2OS
Test: Multiplex assay against U2OS
Format: toxicity, cell-based
Details: human
Outline: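 Tubulin, mitochondrial-mass and membrane-permeability phenotypes are per cents of healthy-nucleus cells. Cells were gated by CellPathfinder machine learning into Hoechst high-intensity objects or normal cells, normal cells into healthy, pyknosed or fragmented nuclei, and pyknosed cells into mitotic or apoptotic. Before that, live cells stained at seeding with Hoechst33342, BioTracker Green Microtubule Cytoskeleton Dye, MitoTracker Red and Annexin V Alexa Fluor 680 were imaged on a CQ1 microscope at 37°C and 5% CO2 after compound addition.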

[1] = 12 h, 1 µM, compound concentration 1 uM, replicate 1
[2] = 12 h, 1 µM, compound concentration 1 uM, replicate 2
[3] = 12 h, 10 µM, compound concentration 10 uM, replicate 1
[4] = 12 h, 10 µM, compound concentration 10 uM, replicate 2
[5] = 24 h, 1 µM, compound concentration 1 uM, replicate 1
[6] = 24 h, 1 µM, compound concentration 1 uM, replicate 2
[7] = 24 h, 10 µM, compound concentration 10 uM, replicate 1
[8] = 24 h, 10 µM, compound concentration 10 uM, replicate 2
[9] = 48 h, 1 µM, compound concentration 1 uM, replicate 1
[10] = 48 h, 1 µM, compound concentration 1 uM, replicate 2
[11] = 48 h, 10 µM, compound concentration 10 uM, replicate 1
[12] = 48 h, 10 µM, compound concentration 10 uM, replicate 2

CC(C)c1noc(N2CCC(COc3ccc(-c4ccc(S(C)(=O)=O)cc4)nc3)CC2)n1 [GSK-1292263]
Population Apoptotic (%) [1]: 58%
Population Fragmented Nuclei (%) [1]: 25%
Population Healthy Nuclei (%) [1]: 64%
Population Hoechst High Intensity Objects (%) [1]: 17%
Population Membrane Permeable-Phenotype (%) [1]: 5%
Population Mitochondria Different-Phenotype (%) [1]: 10%
Population Mitotic Cells (%) [1]: 41%
Population Normal (%) [1]: 82%
Population Pyknosed Nuclei (%) [1]: 10%
Population Tubulin-Different-Phenotype (%) [1]: 10%
Total Cell Count [1]: 304
Population Apoptotic (%) [2]: 50%
Population Fragmented Nuclei (%) [2]: 12%
Population Healthy Nuclei (%) [2]: 85%
Population Hoechst High Intensity Objects (%) [2]: 2%
Population Membrane Permeable-Phenotype (%) [2]: 3%
Population Mitochondria Different-Phenotype (%) [2]: 4%
Population Mitotic Cells (%) [2]: 50%
Population Normal (%) [2]: 97%
Population Pyknosed Nuclei (%) [2]: 2%
Population Tubulin-Different-Phenotype (%) [2]: 9%
Total Cell Count [2]: 89
Population Apoptotic (%) [3]: 54%
Population Fragmented Nuclei (%) [3]: 16%
Population Healthy Nuclei (%) [3]: 67%
Population Hoechst High Intensity Objects (%) [3]: 7%
Population Membrane Permeable-Phenotype (%) [3]: 12%
Population Mitochondria Different-Phenotype (%) [3]: 18%
Population Mitotic Cells (%) [3]: 45%
Population Normal (%) [3]: 92%
Population Pyknosed Nuclei (%) [3]: 15%
Population Tubulin-Different-Phenotype (%) [3]: 33%
Total Cell Count [3]: 141
Population Apoptotic (%) [4]: 42%
Population Fragmented Nuclei (%) [4]: 5%
Population Healthy Nuclei (%) [4]: 83%
Population Hoechst High Intensity Objects (%) [4]: 5%
Population Membrane Permeable-Phenotype (%) [4]: 3%
Population Mitochondria Different-Phenotype (%) [4]: 10%
Population Mitotic Cells (%) [4]: 57%
Population Normal (%) [4]: 94%
Population Pyknosed Nuclei (%) [4]: 10%
Population Tubulin-Different-Phenotype (%) [4]: 15%
Total Cell Count [4]: 76
Population Apoptotic (%) [5]: 50%
Population Fragmented Nuclei (%) [5]: 17%
Population Healthy Nuclei (%) [5]: 73%
Population Hoechst High Intensity Objects (%) [5]: 15%
Population Membrane Permeable-Phenotype (%) [5]: 5%
Population Mitochondria Different-Phenotype (%) [5]: 11%
Population Mitotic Cells (%) [5]: 50%
Population Normal (%) [5]: 84%
Population Pyknosed Nuclei (%) [5]: 8%
Population Tubulin-Different-Phenotype (%) [5]: 5%
Total Cell Count [5]: 334
Population Apoptotic (%) [6]: 0%
Population Fragmented Nuclei (%) [6]: 14%
Population Healthy Nuclei (%) [6]: 83%
Population Hoechst High Intensity Objects (%) [6]: 2%
Population Membrane Permeable-Phenotype (%) [6]: 2%
Population Mitochondria Different-Phenotype (%) [6]: 10%
Population Mitotic Cells (%) [6]: 100%
Population Normal (%) [6]: 97%
Population Pyknosed Nuclei (%) [6]: 2%
Population Tubulin-Different-Phenotype (%) [6]: 13%
Total Cell Count [6]: 103
Population Apoptotic (%) [7]: 40%
Population Fragmented Nuclei (%) [7]: 20%
Population Healthy Nuclei (%) [7]: 67%
Population Hoechst High Intensity Objects (%) [7]: 7%
Population Membrane Permeable-Phenotype (%) [7]: 9%
Population Mitochondria Different-Phenotype (%) [7]: 14%
Population Mitotic Cells (%) [7]: 60%
Population Normal (%) [7]: 92%
Population Pyknosed Nuclei (%) [7]: 12%
Population Tubulin-Different-Phenotype (%) [7]: 14%
Total Cell Count [7]: 168
Population Apoptotic (%) [8]: 36%
Population Fragmented Nuclei (%) [8]: 7%
Population Healthy Nuclei (%) [8]: 79%
Population Hoechst High Intensity Objects (%) [8]: 4%
Population Membrane Permeable-Phenotype (%) [8]: 7%
Population Mitochondria Different-Phenotype (%) [8]: 12%
Population Mitotic Cells (%) [8]: 63%
Population Normal (%) [8]: 95%
Population Pyknosed Nuclei (%) [8]: 13%
Population Tubulin-Different-Phenotype (%) [8]: 7%
Total Cell Count [8]: 91
Population Apoptotic (%) [9]: 42%
Population Healthy Nuclei (%) [9]: 79%
Population Hoechst High Intensity Objects (%) [9]: 9%
Population Membrane Permeable-Phenotype (%) [9]: 2%
Population Mitochondria Different-Phenotype (%) [9]: 12%
Population Mitotic Cells (%) [9]: 57%
Population Normal (%) [9]: 90%
Population Pyknosed Nuclei (%) [9]: 9%
Population Tubulin-Different-Phenotype (%) [9]: 8%
Total Cell Count [9]: 406
Population Apoptotic (%) [10]: 25%
Population Fragmented Nuclei (%) [10]: 11%
Population Healthy Nuclei (%) [10]: 85%
Population Hoechst High Intensity Objects (%) [10]: 0%
Population Membrane Permeable-Phenotype (%) [10]: 4%
Population Mitochondria Different-Phenotype (%) [10]: 13%
Population Mitotic Cells (%) [10]: 75%
Population Normal (%) [10]: 100%
Population Pyknosed Nuclei (%) [10]: 3%
Population Tubulin-Different-Phenotype (%) [10]: 12%
Total Cell Count [10]: 136
Population Apoptotic (%) [11]: 60%
Population Fragmented Nuclei (%) [11]: 14%
Population Healthy Nuclei (%) [11]: 76%
Population Hoechst High Intensity Objects (%) [11]: 8%
Population Mitotic Cells (%) [11]: 40%
Population Normal (%) [11]: 91%
Population Pyknosed Nuclei (%) [11]: 9%
Population Tubulin-Different-Phenotype (%) [11]: 9%
Total Cell Count [11]: 231
Population Apoptotic (%) [12]: 23%
Population Fragmented Nuclei (%) [12]: 5%
Population Healthy Nuclei (%) [12]: 80%
Population Hoechst High Intensity Objects (%) [12]: 2%
Population Membrane Permeable-Phenotype (%) [12]: 6%
Population Mitochondria Different-Phenotype (%) [12]: 13%
Population Mitotic Cells (%) [12]: 76%
Population Normal (%) [12]: 97%
Population Pyknosed Nuclei (%) [12]: 14%
Population Tubulin-Different-Phenotype (%) [12]: 7%
Total Cell Count [12]: 130

C=CC(=O)Nc1ccc2[nH]c(=O)n(C3CCN(Cc4ccc(-c5nc6cc[nH]c(=O)c6cc5-c5ccccc5)cc4)CC3)c2c1 [Borussertib]
Population Apoptotic (%) [1]: 25%
Population Fragmented Nuclei (%) [1]: 5%
Population Healthy Nuclei (%) [1]: 91%
Population Hoechst High Intensity Objects (%) [1]: 3%
Population Membrane Permeable-Phenotype (%) [1]: 12%
Population Mitochondria Different-Phenotype (%) [1]: 35%
Population Mitotic Cells (%) [1]: 75%
Population Normal (%) [1]: 96%
Population Pyknosed Nuclei (%) [1]: 2%
Population Tubulin-Different-Phenotype (%) [1]: 29%
Total Cell Count [1]: 158
Population Apoptotic (%) [2]: 28%
Population Healthy Nuclei (%) [2]: 87%
Population Hoechst High Intensity Objects (%) [2]: 14%
Population Membrane Permeable-Phenotype (%) [2]: 11%
Population Mitochondria Different-Phenotype (%) [2]: 21%
Population Mitotic Cells (%) [2]: 71%
Population Normal (%) [2]: 85%
Population Pyknosed Nuclei (%) [2]: 6%
Population Tubulin-Different-Phenotype (%) [2]: 23%
Total Cell Count [2]: 124
Population Apoptotic (%) [3]: 54%
Population Fragmented Nuclei (%) [3]: 2%
Population Healthy Nuclei (%) [3]: 84%
Population Hoechst High Intensity Objects (%) [3]: 4%
Population Membrane Permeable-Phenotype (%) [3]: 24%
Population Mitochondria Different-Phenotype (%) [3]: 18%
Population Mitotic Cells (%) [3]: 45%
Population Normal (%) [3]: 95%
Population Pyknosed Nuclei (%) [3]: 13%
Population Tubulin-Different-Phenotype (%) [3]: 38%
Total Cell Count [3]: 190
Population Apoptotic (%) [4]: 60%
Population Fragmented Nuclei (%) [4]: 6%
Population Healthy Nuclei (%) [4]: 77%
Population Hoechst High Intensity Objects (%) [4]: 8%
Population Membrane Permeable-Phenotype (%) [4]: 33%
Population Mitochondria Different-Phenotype (%) [4]: 28%
Population Mitotic Cells (%) [4]: 40%
Population Normal (%) [4]: 91%
Population Pyknosed Nuclei (%) [4]: 15%
Population Tubulin-Different-Phenotype (%) [4]: 32%
Total Cell Count [4]: 104
Population Apoptotic (%) [5]: 36%
Population Fragmented Nuclei (%) [5]: 1%
Population Healthy Nuclei (%) [5]: 93%
Population Hoechst High Intensity Objects (%) [5]: 2%
Population Membrane Permeable-Phenotype (%) [5]: 8%
Population Mitochondria Different-Phenotype (%) [5]: 22%
Population Mitotic Cells (%) [5]: 63%
Population Normal (%) [5]: 97%
Population Pyknosed Nuclei (%) [5]: 5%
Population Tubulin-Different-Phenotype (%) [5]: 34%
Total Cell Count [5]: 220
Population Apoptotic (%) [6]: 37%
Population Fragmented Nuclei (%) [6]: 9%
Population Healthy Nuclei (%) [6]: 84%
Population Hoechst High Intensity Objects (%) [6]: 7%
Population Membrane Permeable-Phenotype (%) [6]: 10%
Population Mitochondria Different-Phenotype (%) [6]: 29%
Population Mitotic Cells (%) [6]: 62%
Population Normal (%) [6]: 92%
Population Pyknosed Nuclei (%) [6]: 6%
Population Tubulin-Different-Phenotype (%) [6]: 28%
Total Cell Count [6]: 137
Population Apoptotic (%) [7]: 66%
Population Fragmented Nuclei (%) [7]: 6%
Population Healthy Nuclei (%) [7]: 85%
Population Hoechst High Intensity Objects (%) [7]: 2%
Population Membrane Permeable-Phenotype (%) [7]: 13%
Population Mitochondria Different-Phenotype (%) [7]: 19%
Population Mitotic Cells (%) [7]: 33%
Population Normal (%) [7]: 97%
Population Pyknosed Nuclei (%) [7]: 7%
Population Tubulin-Different-Phenotype (%) [7]: 26%
Total Cell Count [7]: 238
Population Apoptotic (%) [8]: 83%
Population Fragmented Nuclei (%) [8]: 12%
Population Healthy Nuclei (%) [8]: 76%
Population Hoechst High Intensity Objects (%) [8]: 13%
Population Membrane Permeable-Phenotype (%) [8]: 21%
Population Mitochondria Different-Phenotype (%) [8]: 28%
Population Mitotic Cells (%) [8]: 16%
Population Normal (%) [8]: 86%
Population Pyknosed Nuclei (%) [8]: 11%
Population Tubulin-Different-Phenotype (%) [8]: 22%
Total Cell Count [8]: 121
